Data reported in the M2OR odorant receptor database.
Substitutions are numbered along the chain they refer to.

What was measured:
Conditions in all cases: stereoisomer not certain
OR2B3 (Homo sapiens) = target: T1, OR2B3 (Homo sapiens) (UniProt O76000)
T1 sequence (whole entry): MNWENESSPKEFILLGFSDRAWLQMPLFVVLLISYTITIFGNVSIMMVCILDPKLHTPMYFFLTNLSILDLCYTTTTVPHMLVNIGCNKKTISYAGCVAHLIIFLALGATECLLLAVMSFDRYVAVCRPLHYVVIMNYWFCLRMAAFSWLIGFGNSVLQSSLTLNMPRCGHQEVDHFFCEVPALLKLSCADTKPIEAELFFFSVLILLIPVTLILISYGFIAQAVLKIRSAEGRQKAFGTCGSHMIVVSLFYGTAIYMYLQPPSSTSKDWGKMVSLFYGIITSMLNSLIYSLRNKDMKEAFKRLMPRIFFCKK
In short: (§1)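 Assay methods differ from source to source, frequently being transient luciferase assays in mammalian cell lines. For each receptor–molecule pair, the label responsive (active) applies when the original authors judged the measured signal statistically different from baseline, and non-responsive (inactive) applies otherwise.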

OR2B6 (Homo sapiens) = target: T2, OR2B6 (Homo sapiens) (UniProt P58173)
T2 sequence (whole entry): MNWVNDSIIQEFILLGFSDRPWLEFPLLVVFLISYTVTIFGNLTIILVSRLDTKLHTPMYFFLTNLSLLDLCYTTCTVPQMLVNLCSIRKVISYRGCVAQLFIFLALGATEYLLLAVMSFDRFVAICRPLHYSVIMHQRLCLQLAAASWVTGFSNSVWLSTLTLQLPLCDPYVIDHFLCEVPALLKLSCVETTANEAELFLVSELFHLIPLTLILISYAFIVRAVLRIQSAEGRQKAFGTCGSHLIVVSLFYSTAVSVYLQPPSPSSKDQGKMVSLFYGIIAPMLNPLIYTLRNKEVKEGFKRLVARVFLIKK
In short: as §1

OR2BB [1] = test system: T3, OR2BB
T3 sequence (whole entry): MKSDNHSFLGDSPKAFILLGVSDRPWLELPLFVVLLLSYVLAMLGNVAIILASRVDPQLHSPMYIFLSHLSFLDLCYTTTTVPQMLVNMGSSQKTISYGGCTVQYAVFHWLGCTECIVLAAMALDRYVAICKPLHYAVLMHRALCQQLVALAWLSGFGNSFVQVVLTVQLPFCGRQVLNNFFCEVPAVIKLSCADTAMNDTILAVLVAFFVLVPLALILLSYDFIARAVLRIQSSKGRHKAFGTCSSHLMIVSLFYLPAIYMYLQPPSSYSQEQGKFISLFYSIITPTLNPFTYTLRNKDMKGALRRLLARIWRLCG
In short: as §1

OR2BB [2] = test system: T4, OR2BB; remark: listed apart in the source
T4 sequence (whole entry): T3 sequence (whole entry) with D223G
In short: as §1

OR2C1 (Homo sapiens) = target: T5, OR2C1 (Homo sapiens) (UniProt O95371)
T5 sequence (whole entry): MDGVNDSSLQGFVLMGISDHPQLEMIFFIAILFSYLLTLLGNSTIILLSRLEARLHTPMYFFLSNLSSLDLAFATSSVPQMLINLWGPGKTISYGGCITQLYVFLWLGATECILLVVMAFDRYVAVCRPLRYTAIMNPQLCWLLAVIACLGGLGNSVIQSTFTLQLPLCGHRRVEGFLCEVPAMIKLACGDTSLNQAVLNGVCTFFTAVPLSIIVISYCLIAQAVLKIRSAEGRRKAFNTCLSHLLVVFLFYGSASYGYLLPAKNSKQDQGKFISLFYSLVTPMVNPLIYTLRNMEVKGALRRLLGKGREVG
In short: as §1

OR2C1 [3] = test system: T6, OR2C1
T6 sequence (whole entry): T5 sequence (whole entry) with C149W
In short: as §1

OR2BB [4] = test system: OR2BB; remark: listed apart in the source
In short: as §1
Target sequence in this assay (as listed by the source): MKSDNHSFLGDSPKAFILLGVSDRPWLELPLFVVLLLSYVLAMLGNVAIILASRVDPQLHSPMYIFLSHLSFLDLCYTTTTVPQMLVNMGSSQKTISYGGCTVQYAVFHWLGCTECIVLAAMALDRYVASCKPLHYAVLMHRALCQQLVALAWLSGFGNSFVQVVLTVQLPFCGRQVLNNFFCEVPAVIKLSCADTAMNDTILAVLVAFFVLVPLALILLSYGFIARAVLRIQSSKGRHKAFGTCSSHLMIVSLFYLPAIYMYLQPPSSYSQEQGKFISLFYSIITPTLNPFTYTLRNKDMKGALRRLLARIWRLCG

OR2C1 [5] = test system: OR2C1; remark: listed apart in the source
In short: as §1
Target sequence in this assay (as listed by the source): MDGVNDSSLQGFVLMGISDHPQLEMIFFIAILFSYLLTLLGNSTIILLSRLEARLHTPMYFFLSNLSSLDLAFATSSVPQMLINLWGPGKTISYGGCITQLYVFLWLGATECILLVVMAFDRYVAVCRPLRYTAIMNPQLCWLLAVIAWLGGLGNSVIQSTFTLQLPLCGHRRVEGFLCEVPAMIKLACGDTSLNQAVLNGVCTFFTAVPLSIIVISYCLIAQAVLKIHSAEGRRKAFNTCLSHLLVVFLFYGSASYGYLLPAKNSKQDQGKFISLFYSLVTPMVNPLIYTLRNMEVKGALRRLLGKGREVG

OR2C1 [6] = test system: OR2C1; remark: listed apart in the source
In short: as §1
Target sequence in this assay (as listed by the source): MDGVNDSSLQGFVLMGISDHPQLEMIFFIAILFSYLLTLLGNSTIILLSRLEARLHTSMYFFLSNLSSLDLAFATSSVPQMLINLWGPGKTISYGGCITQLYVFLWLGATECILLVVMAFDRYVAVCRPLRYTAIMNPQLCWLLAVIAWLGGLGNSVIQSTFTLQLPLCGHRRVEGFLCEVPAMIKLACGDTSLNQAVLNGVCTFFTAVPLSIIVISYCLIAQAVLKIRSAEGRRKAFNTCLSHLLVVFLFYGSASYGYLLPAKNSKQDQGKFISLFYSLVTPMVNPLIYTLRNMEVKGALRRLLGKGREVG

CCC1OC(=O)C(O)=C1C (centres undefined)
odorant receptor agonist call (OR2B3 (Homo sapiens)): inactive | odorant receptor agonist call (OR2B6 (Homo sapiens)): inactive | odorant receptor agonist call (OR2BB [1]): inactive | odorant receptor agonist call (OR2BB [2]): inactive | odorant receptor agonist call (OR2C1 (Homo sapiens)): inactive | odorant receptor agonist call (OR2C1 [3]): inactive

C=CCOC(=O)COCCC(C)C
odorant receptor agonist call (OR2B3 (Homo sapiens)): inactive

Cc1ccc(C(C)C)cc1O
odorant receptor agonist call (OR2B3 (Homo sapiens)): inactive

CC1CC(C)(c2ccccc2)CO1 (centres undefined)
odorant receptor agonist call (OR2B3 (Homo sapiens)): inactive

CCC1OC(C)=C(O)C1=O (centres undefined)
odorant receptor agonist call (OR2B3 (Homo sapiens)): inactive | odorant receptor agonist call (OR2B6 (Homo sapiens)): inactive | odorant receptor agonist call (OR2BB [1]): inactive | odorant receptor agonist call (OR2BB [2]): inactive | odorant receptor agonist call (OR2C1 (Homo sapiens)): inactive | odorant receptor agonist call (OR2C1 [3]): inactive

Cc1occc(=O)c1OC(=O)C(C)C
odorant receptor agonist call (OR2B3 (Homo sapiens)): inactive

CCc1ccc(CC(C)(C)C=O)cc1
odorant receptor agonist call (OR2B3 (Homo sapiens)): inactive

CCC(=O)C=CC1C(C)=CCCC1(C)C (centres undefined)
odorant receptor agonist call (OR2B3 (Homo sapiens)): inactive

CC1=CCC2CC1C2(C)C (centres undefined)
odorant receptor agonist call (OR2B3 (Homo sapiens)): inactive

CC(C)(C)C1CCCCC1OCCCCO (centres undefined)
odorant receptor agonist call (OR2B3 (Homo sapiens)): inactive

CCCCC1CCC(=O)O1 (centres undefined)
odorant receptor agonist call (OR2B3 (Homo sapiens)): inactive

CC=CC(=O)C1C(C)=CCCC1(C)C (centres undefined)
odorant receptor agonist call (OR2B3 (Homo sapiens)): inactive

CCCCCCCCC(OC(C)=O)OC(C)=O
odorant receptor agonist call (OR2B3 (Homo sapiens)): inactive

CCCCCC1COCCC1OC(C)=O (centres undefined)
odorant receptor agonist call (OR2B3 (Homo sapiens)): inactive

CC(CC=O)c1ccc(C(C)(C)C)cc1 (centres undefined)
odorant receptor agonist call (OR2B3 (Homo sapiens)): inactive

OCc1ccccc1
odorant receptor agonist call (OR2B3 (Homo sapiens)): inactive

CCCCCC1C(=O)CCC1CC(=O)OC (centres undefined)
odorant receptor agonist call (OR2B3 (Homo sapiens)): inactive

CC(C)CCCC(C)(C)O
odorant receptor agonist call (OR2B3 (Homo sapiens)): inactive

COC1CC2CC1C1CC(C=O)CC21 (centres undefined)
odorant receptor agonist call (OR2B3 (Homo sapiens)): inactive

C=CC(C)(CCC=C(C)C)OC(C)=O (centres undefined)
odorant receptor agonist call (OR2B3 (Homo sapiens)): inactive

CCC=C(C)C(O)CCCCC (centres undefined)
odorant receptor agonist call (OR2B3 (Homo sapiens)): inactive

CCOC(=O)CC1(C)OCCO1
odorant receptor agonist call (OR2B3 (Homo sapiens)): inactive

Cc1cnc(C)c(C)n1
odorant receptor agonist call (OR2B3 (Homo sapiens)): inactive | odorant receptor agonist call (OR2B6 (Homo sapiens)): inactive | odorant receptor agonist call (OR2BB [1]): inactive | odorant receptor agonist call (OR2BB [2]): inactive | odorant receptor agonist call (OR2C1 (Homo sapiens)): inactive | odorant receptor agonist call (OR2C1 [3]): inactive

COc1ccc(C)cc1
odorant receptor agonist call (OR2B3 (Homo sapiens)): inactive

CCCC(C)C(=O)OCC (centres undefined)
odorant receptor agonist call (OR2B3 (Homo sapiens)): inactive

CC(C)=CCCC(C)CC=O (centres undefined)
odorant receptor agonist call (OR2B3 (Homo sapiens)): inactive

CC1=NC(C)C(C)S1 (centres undefined)
odorant receptor agonist call (OR2B3 (Homo sapiens)): inactive | odorant receptor agonist call (OR2B6 (Homo sapiens)): inactive | odorant receptor agonist call (OR2BB [1]): inactive | odorant receptor agonist call (OR2BB [2]): inactive | odorant receptor agonist call (OR2C1 (Homo sapiens)): inactive | odorant receptor agonist call (OR2C1 [3]): inactive

CC(=O)C=CC1=C(C)CCCC1(C)C
odorant receptor agonist call (OR2B3 (Homo sapiens)): active

O=c1ccc2ccccc2o1
odorant receptor agonist call (OR2BB [4]): inactive

c1ccc2ncccc2c1
odorant receptor agonist call (OR2BB [4]): inactive

CCCCCCCCS
odorant receptor agonist call (OR2C1 [5]): active | odorant receptor agonist call (OR2C1 [3]): active | odorant receptor agonist call (OR2C1 [6]): active

O=C([O-])C[SH2+]
odorant receptor agonist call (OR2C1 [3]): active
